The source made the active and inactive calls. No cut-off for these calls is given here.
Experiments:
[1] = molecular target: T1, Telomerase reverse transcriptase (Homo sapiens, UniProt O14746); test: Effect on human TERT expressed in H1299 cells at 1 uM after 24 hrs by SEAP assay relative to control
NCI/ADR-RES = test: Cytotoxicity against human NCI/ADR-RES cells at 10 uM after 48 hrs by MTT assay; type: functional
Summary of the method: (§1)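 Single-dose screen on the NCI 60-cell-line panel, run to the Developmental Therapeutics Program protocol (one-dose mean graph). Each value is the growth percentage of treated cells against untreated control cells.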

SK-MEL-5 = test: Cytotoxicity against human SK-MEL-5 cells at 10 uM after 48 hrs by MTT assay; type: functional; conditions: SK-MEL-5, 48 h, values are per cent of control
Summary of the method: as §1

SNB-19 = test: Cytotoxicity against human SNB19 cells at 10 uM after 48 hrs by MTT assay; type: functional; conditions: SNB-19, 48 h, values are per cent of control
Summary of the method: as §1

KM12 = test: Cytotoxicity against human KM12 cells at 10 uM after 48 hrs by MTT assay; type: functional; conditions: KM12, 48 h; for growth, % of control at 10 µM: values are per cent of control
Summary of the method: as §1

HCT-29 = test: Growth percent of human HCT29 cells at 10 uM after 48 hrs by MTT assay; conditions: HCT-29, 48 h
A498 = test: Cytotoxicity against human A498 cells at 10 uM after 48 hrs by MTT assay; type: functional; conditions: A498, 48 h
Summary of the method: as §1

SK-MEL-2 = test: Cytotoxicity against human SK-MEL-2 cells at 10 uM after 48 hrs by MTT assay; type: functional; conditions: SK-MEL-2, 48 h, values are per cent of control
Summary of the method: as §1

SF-539 = test: Cytotoxicity against human SF539 cells at 10 uM after 48 hrs by MTT assay; type: functional; conditions: SF-539, 48 h, values are per cent of control
Summary of the method: as §1

[2] = Cytotoxicity against human H1299 cells at 10 uM after 48 hrs by MTT assay realtive to control; type: functional; conditions: NCI-H1299, 48 h
Summary of the method: (§2)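 H1299 non-small-cell lung cells were kept in RPMI 1640 with 10% FBS and penicillin/streptomycin at 37 °C under 5% CO2. About 2 × 10^3 cells per well were pre-incubated for 24 h. Compound was added from freshly made DMSO solution diluted in complete medium and left for 48 h. MTT was then added for 4 h at 37 °C, followed by 20% SDS/50% DMF lysis buffer for 16 h at 37 °C, and absorbance read at 550 nm.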

U-251 = test: Cytotoxicity against human U251 cells at 10 uM after 48 hrs by MTT assay; type: functional; conditions: U-251, 48 h, values are per cent of control
Summary of the method: (§3)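 Single-dose screen in the NCI 60-cell-line panel, run according to the Developmental Therapeutics Program protocol (one-dose mean graph). The result is the growth percentage of treated cells relative to untreated control cells.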

UACC-257 = test: Cytotoxicity against human UACC257 cells at 10 uM after 48 hrs by MTT assay; type: functional; conditions: UACC-257, 48 h, values are per cent of control
Summary of the method: as §3

786-0 = test: Cytotoxicity against human 786-0 cells at 10 uM after 48 hrs by MTT assay; type: functional; conditions: 786-0, 48 h
Summary of the method: as §1

DU-145 = test: Cytotoxicity against human DU145 cells at 10 uM after 48 hrs by MTT assay; type: functional; conditions: DU-145, 48 h, values are per cent of control
Summary of the method: as §1

[3] = molecular target: T1, Telomerase reverse transcriptase; test: Inhibition of telomerase in human H1299 cells at 1 to 20 uM by TRAP assay; type: cell-based
Summary of the method: (§4)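 Modified TRAP assay using 2 µg total lysate from H1299 lung cancer cells as the telomerase source. Compounds were tested at 1, 5, 10 and 20 µM. Products were resolved on 10% polyacrylamide gels and stained with SYBR Green. A Taq-polymerase internal control was included, along with positive and negative controls.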

EKVX = test: Cytotoxicity against human EKVX cells at 10 uM after 48 hrs by MTT assay; type: functional
Summary of the method: as §1

RPMI-8226 = test: Cytotoxicity against human RPMI-8226 cells at 10 uM after 48 hrs by MTT assay; type: functional; conditions: RPMI-8226, 48 h
Summary of the method: as §1

OVCAR-3 = test: Cytotoxicity against human OVCAR-3 cells at 10 uM after 48 hrs by MTT assay; type: functional; conditions: OVCAR-3, 48 h
Summary of the method: as §1

[4] = Cytotoxicity against human CAK1-1 cells at 10 uM after 48 hrs by MTT assay; type: functional; conditions: CAK1-1, 48 h
Summary of the method: as §1

[5] = Cell viability of human H1299 cells at 1 uM after 48 hrs by MTT assay relative to control; conditions: NCI-H1299, 48 h
NCI-H522 = test: Growth percent of human NCI-H522 cells at 10 uM after 48 hrs by MTT assay; conditions: NCI-H522, 48 h
MCF7 = test: Cytotoxicity against human MCF7 cells at 10 uM after 48 hrs by MTT assay; type: functional; conditions: MCF7, 48 h, values are per cent of control
Summary of the method: as §1

NCI-H322M = test: Cytotoxicity against human NCI-H322M cells at 10 uM after 48 hrs by MTT assay; type: functional
Summary of the method: as §1

[6] = molecular target: T1, Telomerase reverse transcriptase; test: Effect on human TERT expressed in H1299 cells at 100 uM after 24 hrs by SEAP assay relative to control
BT-549 = test: Cytotoxicity against human BT549 cells at 10 uM after 48 hrs by MTT assay; type: functional; conditions: BT-549, 48 h
Summary of the method: as §1

[7] = Cytotoxicity against human TERT immortalized BJ1 cells at 100 uM after 48 hrs by MTT assay relative to control; type: cell-based, BJ
Summary of the method: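 hTERT-immortalized BJ1 fibroblasts were grown in DMEM with 10% FCS, 1 mM pyruvate and 4 mM […]. Cells (about 2 × 10^3 per well) were seeded and held 24 h at 37 °C. Compounds were freshly dissolved in DMSO, diluted into medium and left on the cells 48 h. MTT was added for 4 h, then SDS/DMF lysis buffer for 16 h. Absorbance was read at 550 nm and expressed relative to untreated cells (100%).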

SK-OV-3 = test: Cytotoxicity against human SKOV3 cells at 10 uM after 48 hrs by MTT assay; type: functional; conditions: SK-OV-3, 48 h
Summary of the method: as §1

HOP-92 = test: Cytotoxicity against human HOP92 cells at 10 uM after 48 hrs by MTT assay; type: functional; conditions: HOP-92, 48 h
Summary of the method: as §1

K562 = test: Cytotoxicity against human K562 cells at 10 uM after 48 hrs by MTT assay; type: functional; conditions: K562, 48 h
Summary of the method: as §1

SK-MEL-28 = test: Cytotoxicity against human SK-MEL-28 cells at 10 uM after 48 hrs by MTT assay; type: functional; conditions: SK-MEL-28, 48 h, values are per cent of control
Summary of the method: as §1

HCT-15 = test: Growth percent of human HCT15 cells at 10 uM after 48 hrs by MTT assay; conditions: HCT-15, 48 h
[8] = molecular target: T1, Telomerase reverse transcriptase; test: Inhibition of G-quadruplex-induced human TERT in H1299 cells by TRAP assay; type: cell-based
Summary of the method: as §4

[9] = Cytotoxicity against human H1299 cells at 100 uM after 48 hrs by MTT assay realtive to control; type: functional; conditions: NCI-H1299, 48 h
Summary of the method: as §2

T1 sequence (O14746 whole entry): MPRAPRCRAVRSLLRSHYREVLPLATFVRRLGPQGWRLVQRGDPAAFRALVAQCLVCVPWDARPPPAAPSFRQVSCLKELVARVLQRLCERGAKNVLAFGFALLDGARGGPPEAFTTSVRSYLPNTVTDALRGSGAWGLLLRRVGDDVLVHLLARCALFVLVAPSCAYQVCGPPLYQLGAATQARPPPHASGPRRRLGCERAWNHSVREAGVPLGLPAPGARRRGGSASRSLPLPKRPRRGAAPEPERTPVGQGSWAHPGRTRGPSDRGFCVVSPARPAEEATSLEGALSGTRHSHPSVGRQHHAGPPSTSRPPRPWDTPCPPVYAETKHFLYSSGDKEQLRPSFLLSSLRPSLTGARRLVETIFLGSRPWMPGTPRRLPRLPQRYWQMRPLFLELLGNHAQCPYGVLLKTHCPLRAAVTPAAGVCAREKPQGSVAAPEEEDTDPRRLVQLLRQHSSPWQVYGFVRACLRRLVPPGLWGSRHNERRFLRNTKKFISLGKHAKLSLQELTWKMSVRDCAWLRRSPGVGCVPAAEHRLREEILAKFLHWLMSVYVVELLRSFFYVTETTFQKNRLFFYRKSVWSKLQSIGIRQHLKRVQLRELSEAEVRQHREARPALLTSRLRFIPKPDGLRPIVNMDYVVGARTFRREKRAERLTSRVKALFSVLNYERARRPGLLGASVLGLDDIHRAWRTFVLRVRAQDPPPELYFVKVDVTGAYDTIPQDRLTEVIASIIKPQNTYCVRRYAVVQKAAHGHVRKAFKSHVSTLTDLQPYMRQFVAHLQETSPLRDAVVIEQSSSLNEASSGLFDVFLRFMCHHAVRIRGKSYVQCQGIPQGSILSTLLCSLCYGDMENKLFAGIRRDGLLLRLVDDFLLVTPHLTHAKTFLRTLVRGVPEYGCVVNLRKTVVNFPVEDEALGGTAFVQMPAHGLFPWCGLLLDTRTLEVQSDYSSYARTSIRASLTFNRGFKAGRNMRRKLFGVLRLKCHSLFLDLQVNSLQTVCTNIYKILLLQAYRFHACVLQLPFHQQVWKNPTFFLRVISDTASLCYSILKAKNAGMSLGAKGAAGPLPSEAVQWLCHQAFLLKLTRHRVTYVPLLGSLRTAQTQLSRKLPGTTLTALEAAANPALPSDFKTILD

Row | SMILES | residual activity [1] | growth percent at 10 µM (NCI/ADR-RES) | growth, % of control at 10 µM (SK-MEL-5) | growth, % of control at 10 µM (SNB-19) | growth percent at 10 µM (HCT-29) | growth percent at 10 µM (A498) | growth, % of control at 10 µM (SK-MEL-2) | growth, % of control at 10 µM (SF-539) | viability at 10 µM [2] | growth, % of control at 10 µM (U-251) | growth, % of control at 10 µM (UACC-257) | growth percent at 10 µM (786-0) | growth, % of control at 10 µM (DU-145) | growth percent at 10 µM (EKVX) | growth percent at 10 µM (RPMI-8226) | growth percent at 10 µM (OVCAR-3) | growth percent at 10 µM [4] | cell viability at 1 µM [5] | growth percent at 10 µM (NCI-H522) | growth, % of control at 10 µM (MCF7) | also measured
1 | O=C(CCN1CCCC1)Nc1ccc2c(c1)C(=O)c1cc(NC(=O)CCN3CCCC3)ccc1C2=O | 73% | 80.6% | 56.9% | 67% | 19.5% | -0.91% | -45.2% | 33.8% | 54% | 18.2% | -17.9% | 40.5% | 29.5% | 58.7% | 47.9% | 36.9% | 55.5% | 87% | 29.2% | 13.3% | growth percent at 10 µM (KM12): 32.5%; Activity [3]: Active; growth percent at 10 µM (NCI-H322M): 45.8%; residual activity [6]: 17%; growth percent at 10 µM (BT-549): 76.9%; viability at 48 h, 100 µM [7]: 39%; growth percent at 10 µM (SK-OV-3): 27.1%; growth percent at 10 µM (HOP-92): 7.04%; growth percent at 10 µM (K562): 6.4%; growth, % of control at 10 µM (SK-MEL-28): 15%; growth percent at 10 µM (HCT-15): 56.1%; IC50 [8]: 6.7 µM; viability at 100 µM [9]: 12%
2 | O=C1c2ccc(NC(=O)C3CC3)cc2C(=O)c2cc(NC(=O)C3CC3)ccc21 | 80% | 90.8% | 75.7% | 98.8% | 106% | 92.3% | 16.9% | 93.2% | 36% | 72.6% | 108% | 94.9% | 98.8% | 94.3% | 88.4% | 103% | 88.4% | 46% | 89.4% | 77.4% | growth percent at 10 µM (KM12): 92.7%; growth percent at 10 µM (NCI-H322M): 106%; residual activity [6]: 81%; growth percent at 10 µM (BT-549): 92.5%; viability at 48 h, 100 µM [7]: 47%; growth percent at 10 µM (SK-OV-3): 93.2%; growth percent at 10 µM (HOP-92): 86.2%; growth percent at 10 µM (K562): 91.6%; growth, % of control at 10 µM (SK-MEL-28): 109%; growth percent at 10 µM (HCT-15): 86.3%; viability at 100 µM [9]: 43%
3 | CN(C)CC(=O)Nc1ccc2c(c1)C(=O)c1cc(NC(=O)CN(C)C)ccc1C2=O | 87% | 47.8% | 82.6% | 79.6% | 11.7% | -6.39% | -30.4% | -3.72% | 55% | 16.1% | -1.84% | 68.6% | 78.7% | 102% | 35% | 43.6% | 59.3% | 92% | 61.8% | 7.92% | growth, % of control at 10 µM (KM12): 67%; growth percent at 10 µM (NCI-H322M): 32.4%; residual activity [6]: 21%; growth percent at 10 µM (BT-549): 85.4%; viability at 48 h, 100 µM [7]: 39%; growth percent at 10 µM (SK-OV-3): 70.3%; growth percent at 10 µM (HOP-92): 56.1%; growth percent at 10 µM (K562): 34.9%; growth, % of control at 10 µM (SK-MEL-28): 32.1%; growth percent at 10 µM (HCT-15): 16.3%; viability at 100 µM [9]: 15%
4 | CCN(CC)CCC(=O)Nc1ccc2c(c1)C(=O)c1cc(NC(=O)CCN(CC)CC)ccc1C2=O | 76% | 59.5% | 82.8% | 75.8% | 3.3% | -38.8% | -60.4% | 37.1% | 41% | 21.6% | -14.5% | 24.7% | 10.2% | 60% | -29% | 10.4% | 3.27% | 106% | 28% | 9.34% | growth, % of control at 10 µM (KM12): 21.8%; Activity [3]: Active; growth percent at 10 µM (NCI-H322M): 44.8%; residual activity [6]: 26%; growth percent at 10 µM (BT-549): 57%; viability at 48 h, 100 µM [7]: 36%; growth percent at 10 µM (SK-OV-3): 44%; growth percent at 10 µM (HOP-92): 9.7%; growth percent at 10 µM (K562): 8.1%; growth, % of control at 10 µM (SK-MEL-28): 2.56%; growth percent at 10 µM (HCT-15): 17.4%; viability at 100 µM [9]: 1%
5 | CC(=O)Nc1ccc2c(c1)C(=O)c1cc(NC(C)=O)ccc1C2=O | 97% | 114% | 109% | 94.4% | 107% | 116% | 30.1% | 103% | 83% | 95.1% | 27% | 97.7% | 117% | 95.3% | 121% | 111% | 105% | 117% | 93.6% | 96.9% | growth percent at 10 µM (KM12): 106%; growth percent at 10 µM (NCI-H322M): 97.5%; residual activity [6]: 74%; growth percent at 10 µM (BT-549): 93.3%; viability at 48 h, 100 µM [7]: 91%; growth percent at 10 µM (SK-OV-3): 101%; growth percent at 10 µM (HOP-92): 101%; growth percent at 10 µM (K562): 98.5%; growth, % of control at 10 µM (SK-MEL-28): 118%; growth percent at 10 µM (HCT-15): 93.9%; viability at 100 µM [9]: 55%

— ChEMBL document CHEMBL1155063 (Bioorg Med Chem, 2008)
